≈ marks a conversion by molar mass, not a printed value. Calls of active or inactive are those of the source. The rule behind the calls is not given here.

Series [1] has as its system Enterococcus faecalis. As to the kind of experiment: Antibacterial activity against vancomycin-resistant Enterococcus faecalis UCN41 challenged with ID90 bacterial size inoculum in Wistar rat assessed as infection at single administration of 2 to 3 g, po. Type of series: functional, organism-based. In short, it runs like this: (§1)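 Female Wistar rats (180 to 200 g) with catheter-induced sterile aortic vegetations; 24 h after catheterization, groups of 10 received prophylaxis by pump at changing flow rates mimicking human serum kinetics; controls got i.v. saline. I.v. challenge at peak serum drug level with ID90 or 10 times ID90. Vegetations cultured 72 h after prophylaxis ended; sterile if no growth, detection limit ≥2 log10 CFU/g.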

Series [2] deals with Rattus norvegicus. As to the kind of experiment: T>MIC in Enterococcus faecalis infected Wistar rat at single administration of 2 to 3 g, po. The class given is ADME, organism-based. The conditions noted are these: in vivo. A digest of the protocol: (§2)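 Catheterized female Wistar rats received pump-controlled i.v. infusion at changing flow rates simulating human serum kinetics of the oral regimen. Serum drug levels were measured by agar diffusion bioassay in groups of 3–5 animals. Indicator organisms were B. subtilis ATCC 6633 for amoxicillin (detection limit 0.39 mg/liter) and S. aureus ATCC 29213 for linezolid (detection limit 3.12 mg/liter). Values are means ± SD.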

For series [3], the system named is Enterococcus faecalis. The series is described as follows: Antibacterial activity against vancomycin-susceptible Enterococcus faecalis 1209 after 24 hrs by broth macrodilution method. Type of series: functional.
For series [4], the system named is Enterococcus faecalis. The series is described as follows: Antibacterial activity against vancomycin-susceptible Enterococcus faecalis 309 after 24 hrs by broth macrodilution method. The class given is functional.
Series [5] can be described thus: Cmax in Enterococcus faecalis infected Wistar rat at single administration of 2 to 3 g, po. Type of series: ADME, organism-based. The conditions noted are these: in vivo. A digest of the protocol: as §2
The test system of series [6] is Enterococcus faecalis. The series is described as follows: Antibacterial activity against vancomycin-susceptible Enterococcus faecalis 309 challenged with 10 times ID90 bacterial size inoculum in Wistar rat assessed as infection at single administration of 2 to 3 g, po.
Series [7] has as its system Enterococcus faecalis. As to the kind of experiment: Antibacterial activity against vancomycin-susceptible Enterococcus faecalis 1209 challenged with 10 times ID90 bacterial size inoculum in Wistar rat assessed as infection at single administration of 2 to 3 g, po.
The test system of series [8] is Enterococcus faecalis. As to the kind of experiment: Antibacterial activity against vancomycin-susceptible Enterococcus faecalis JH2-2 after 24 hrs by broth macrodilution method. Type of series: functional.
Series [9] relates to Enterococcus faecalis. As to the kind of experiment: Antibacterial activity against vancomycin-resistant Enterococcus faecalis UCN41 after 24 hrs by broth macrodilution method. Type of series: functional.
Series [10] relates to Enterococcus faecalis. The series is described as follows: Antibacterial activity against vancomycin-resistant Enterococcus faecalis UCN41 challenged with 10 times ID90 bacterial size inoculum in Wistar rat assessed as infection at single administration of 600 mg, po. The class given is functional, organism-based. A digest of the protocol:
as §1

Series [11] concerns Enterococcus faecalis. As to the kind of experiment: Antibacterial activity against vancomycin-susceptible Enterococcus faecalis 309 challenged with ID90 bacterial size inoculum in Wistar rat assessed as infection at single administration of 2 to 3 g, po. The class given is functional, organism-based. In short, it runs like this:
(§3)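 Female Wistar rats (180–200 g) with catheter-induced sterile aortic vegetations. 24 h after catheterization, drug is delivered i.v. by pump at changing flow rates to mimic human serum kinetics of a single 2–3 g oral dose. Rats are challenged i.v. with the ID90 at peak serum concentration. Vegetations are cultured 72 h after prophylaxis ends; sterile = no growth (detection ≥2 log10 CFU/g).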

Series [12] in a line: Tmax in Enterococcus faecalis infected Wistar rat at single administration of 2 to 3 g, po. Type of series: ADME, organism-based. To be noted: in vivo. A digest of the protocol:
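Female Wistar rats (180-200 g) with catheter-induced sterile aortic vegetations; 24 h after catheterization, drug delivered by pump at changing flow rates to mimic human serum kinetics of a single 2-3 g oral dose. Serum levels in groups of 3-5 rats by agar diffusion bioassay (Bacillus subtilis ATCC 6633 indicator; detection limit 0.39 mg/liter); means ± SD.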

The test system of series [13] is Enterococcus faecalis. The series is described as follows: Antibacterial activity against vancomycin-susceptible Enterococcus faecalis JH2-2 challenged with ID90 bacterial size inoculum in Wistar rat assessed as infection at single administration of 2 to 3 g, po. Type of series: functional, organism-based. In short, it runs like this: as §3
A short description of series [14]: Cmax in Enterococcus faecalis infected Wistar rat at 600 mg, po four consecutive administration every 12 hrs. The conditions noted are these: in vivo. The class given is ADME, organism-based. Also noted: dose 600 mg, route oral. A digest of the protocol:
as §2

The nature of series [15]: Tmax in Enterococcus faecalis infected Wistar rat at 600 mg, po two consecutive administration every 12 hrs. The class given is ADME, organism-based. To be noted: in vivo. In short, it runs like this: (§4)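 Female Wistar rats (180–200 g) with sterile aortic vegetations from a carotid catheter received drug 24 h later by pump at changing flow rates, mimicking human serum kinetics of 600 mg oral doses every 12 h. Serum levels were measured in groups of three to five rats by agar diffusion bioassay (S. aureus ATCC 29213 indicator; detection limit 3.12 mg/liter).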

Series [16] in a line: Cmax in Enterococcus faecalis infected Wistar rat at single administration of 600 mg, po. The conditions noted are these: in vivo. Type of series: ADME, organism-based. On the set-up: dose 600 mg, route oral. A digest of the protocol: as §2
The nature of series [17]: Tmax in Enterococcus faecalis infected Wistar rat at 600 mg, po four consecutive administration every 12 hrs. The class given is ADME, organism-based. To be noted: in vivo. A digest of the protocol: as §4
Series [18] is described as follows: Tmax in Enterococcus faecalis infected Wistar rat at single administration of 600 mg, po. To be noted: in vivo. Type of series: ADME, organism-based. A digest of the protocol:
as §4

In series [19] the test system is Rattus norvegicus. As to the kind of experiment: T>MIC in Enterococcus faecalis infected Wistar rat at 600 mg, po two consecutive administration every 12 hrs. Type of series: ADME, organism-based. The conditions noted are these: in vivo. A digest of the protocol:
as §2

For series [20], the system named is Rattus norvegicus. As to the kind of experiment: T>MIC in Enterococcus faecalis infected Wistar rat at single administration of 600 mg, po. The conditions noted are these: in vivo. Type of series: ADME, organism-based. A digest of the protocol: as §2
The nature of series [21]: Cmax in Enterococcus faecalis infected Wistar rat at 600 mg, po two consecutive administration every 12 hrs. Type of series: ADME, organism-based. On the set-up: dose 600 mg, route oral. The conditions noted are these: in vivo. In short, it runs like this: as §2
Series [22] relates to Rattus norvegicus. As to the kind of experiment: T>MIC in Enterococcus faecalis infected Wistar rat at 600 mg, po four consecutive administration every 12 hrs. Type of series: ADME, organism-based. To be noted: in vivo. In short, it runs like this: as §2
The subject of series [23] is Rattus norvegicus. The series is described as follows: T>MIC in Enterococcus faecalis infected Wistar rat at single administration of 1 g, iv. The class given is ADME, organism-based. To be noted: in vivo. A digest of the protocol: (§5)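 Serum drug levels in rats receiving human-kinetics simulation by pump, measured in groups of three to five animals by agar diffusion bioassay with Bacillus subtilis ATCC 6633 as indicator; detection limit 1.76 mg/liter; linear standard curves. Values as means ± SD.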

The subject of series [24] is Enterococcus faecalis. As to the kind of experiment: Antibacterial activity against vancomycin-resistant Enterococcus faecalis UCN41 challenged with ID90 bacterial size inoculum in Wistar rat assessed as infection at single administration of 1 g, iv. Type of series: functional, organism-based. A digest of the protocol: as §1
Series [25] is described as follows: Tmax in Enterococcus faecalis infected Wistar rat at single administration of 1 g, iv. To be noted: in vivo. Type of series: ADME, organism-based. In short, it runs like this: as §5
For series [26], the system named is Enterococcus faecalis. As to the kind of experiment: Antibacterial activity against vancomycin-susceptible Enterococcus faecalis JH2-2 challenged with ID90 bacterial size inoculum in Wistar rat assessed as infection at single administration 1 g, iv. The class given is functional, organism-based. A digest of the protocol: as §1
Series [27] in a line: Cmax in Enterococcus faecalis infected Wistar rat at single administration of 1 g, iv. The class given is ADME, organism-based. Also noted: dose 1 g, route intravenous. The conditions noted are these: in vivo. In short, it runs like this: as §5
The mark [28] stands for this setting: Enterococcus faecalis, 1209, 24 h.
[29] abbreviates: Enterococcus faecalis, 309, 24 h.

A word on the MIC: it is the least concentration at which growth counts as inhibited. A low value points to greater potency. What is called Cmax is the peak of the concentration-time curve. As usually defined, the Tmax is the time at which the peak concentration occurs. With `CC1(C)S[C@@H]2[C@H](NC(=O)[C@H](N)c3ccc(O)cc3)C(=O)N2[C@H]1C(=O)O` [AMOXICILLIN], the result with Enterococcus faecalis [1], with Enterococcus faecalis [6], in the series on Enterococcus faecalis [7], in the series with Enterococcus faecalis [10], with Enterococcus faecalis [11] and in the series with Enterococcus faecalis [13] was Active. The “T>MIC” value in the series on Rattus norvegicus [2] worked out at 12 h. The MIC in the series on Enterococcus faecalis [3] (setting [28]) stood at 1 µg/mL (≈ 2.74 µM); against Enterococcus faecalis [4] (setting [29]), 0.5 µg/mL (≈ 1.37 µM); in the series on Enterococcus faecalis [8] (JH2-2, 24 h), 0.25 µg/mL (≈ 0.684 µM); in the series with Enterococcus faecalis [9] (UCN41, 24 h) it was 0.25 µg/mL (≈ 0.684 µM). For the same compound, the peak concentration (Cmax) in series [5] worked out at 29400 ng/mL. In addition, in [12], the time of peak concentration (Tmax) was determined as 2 h.
For the compound GENTAMICIN, the minimal inhibitory concentration (MIC) with Enterococcus faecalis [3] came to 16 µg/mL; in the series on Enterococcus faecalis [4], 64 µg/mL; against Enterococcus faecalis [8], 2 µg/mL; in the series with Enterococcus faecalis [9] it was 1 µg/mL.
Regarding `CC(=O)NC[C@H]1CN(c2ccc(N3CCOCC3)c(F)c2)C(=O)O1` [LINEZOLID], the Cmax was found to be 19300 ng/mL in series [14], 17500 ng/mL in series [16] and 18600 ng/mL in [21]. For the same compound, the time to peak (Tmax) in series [15], in series [17] and in [18] was 1 h each time. Also, the “T>MIC” value with Rattus norvegicus [19] came to 24 h; in the series with Rattus norvegicus [20], 12 h; with Rattus norvegicus [22], 48 h. The result in the series on Enterococcus faecalis [10] was inactive.
Consider `CN[C@H](CC(C)C)C(=O)N[C@H]1C(=O)N[C@@H](CC(N)=O)C(=O)N[C@H]2C(=O)N[C@H]3C(=O)N[C@H](C(=O)N[C@H](C(=O)O)c4cc(O)cc(O)c4-c4cc3ccc4O)[C@H](O)c3ccc(c(Cl)c3)Oc3cc2cc(c3O[C@@H]2O[C@H](CO)[C@@H](O)[C@H](O)[C@H]2O[C@H]2C[C@](C)(N)[C@H](O)[C@H](C)O2)Oc2ccc(cc2Cl)[C@H]1O` [VANCOMYCIN], for which the MIC was 4 µg/mL (≈ 2.76 µM) with Enterococcus faecalis [3] (setting [28]); 4 µg/mL (≈ 2.76 µM) against Enterococcus faecalis [4] (setting [29]); 1 µg/mL (≈ 0.69 µM) against Enterococcus faecalis [8] (JH2-2, 24 h); above 256 µg/mL against Enterococcus faecalis [9] (UCN41, 24 h). Besides, in the series with Rattus norvegicus [23], the “T>MIC” value came out at 12 h. The result in the series with Enterococcus faecalis [24] was inactive. For the same compound, the time to peak (Tmax) in [25] is 0.5 h. Further, in the series on Enterococcus faecalis [26], the outcome was Active. Moreover, the Cmax in series [27] is 37800 ng/mL.

Source of the values: ChEMBL document CHEMBL1145514, “Single-dose oral amoxicillin or linezolid for prophylaxis of experimental endocarditis due to vancomycin-susceptible and vancomycin-resistant Enterococcus faecalis” (Antimicrob Agents Chemother, 2007).
